Measured values from different studies.
Compare with care: the assays were run in different laboratories.
CHEK2: Serine/threonine-protein kinase Chk2 (CHEK2, Homo sapiens, UniProt O96017)
CHEK2 I157T: Serine/threonine-protein kinase Chk2 (CHEK2, Homo sapiens, UniProt O96017, I157T)

COc1cc(/C=C/C(=O)CC(=O)/C=C/c2ccc(O)c(OC)c2)ccc1O  activity vs control (CHEK2; enzyme activity, inhibitor; 1 µM): 68%
O=C1Nc2ccc(Cl)cc2C1=Cc1cc(Cl)c(O)c(Cl)c1  remaining signal (CHEK2; cell-free assay; 0.5 µM): 70.2%
CCCOc1ccc(OC)c(F)c1C(=O)c1ccc(C(=O)N[C@@H]2CNC[C@H]2NC(=O)c2ccc3[nH]ncc3c2)cc1  remaining activity (CHEK2 I157T; enzyme activity, inhibitor; 10 µM): 16%
Oc1cccc(-c2nc(N3CCOCC3)c3oc4ncccc4c3n2)c1  remaining signal (CHEK2; cell-free assay; 0.5 µM): 90.4%
CCC1(CC)NC(=O)c2c(c3ccc(Cl)c(Cl)c3n2C)C1C#N (stereo not shown)  ΔTm (CHEK2; thermal stability, DSF; 10 µM): -0.2 °C
Cc1noc([C@H]2C[C@@H](c3ccc(C(F)(F)F)cc3)CN(C(=O)N3CCS(=O)(=O)C3)C2)n1  remaining binding (CHEK2; cell-free assay, competition with immobilised ligand; 1 µM): 100%
CNC(=O)c1cc(Oc2ccc(NC(=O)Nc3ccc(Cl)c(C(F)(F)F)c3)cc2)ccn1  inhibition (CHEK2 I157T; enzyme activity, inhibitor; 0.3 µM): -9%
O=C1CCc2cc(Nc3cc(OC4CCOCC4)c([N+](=O)[O-])cc3Cl)ccc2N1  remaining binding (CHEK2; cell-free assay, competition with immobilised ligand; 1 µM): 69%
CCN(CC)CCNC(=O)c1c(C)[nH]c(/C=C2\C(=O)Nc3ccc(F)cc32)c1C  remaining signal (CHEK2; cell-free assay; 0.5 µM): 7.13%
Cc1cc(NC(=O)c2cccc3cc(-c4cccc5[nH]nc(N)c45)ccc23)ccc1F  activity vs control (Serine/threonine-protein kinase Chk2 (CHEK2, Homo sapiens, UniProt O96017, R145W); enzyme activity, inhibitor; 0.1 µM): 99%
CC(=O)C1=C(C)N(c2cccc(C(F)(F)F)c2)C(=O)N[C@@H]1c1ccc(C#N)nc1  remaining binding (CHEK2; cell-free assay, competition with immobilised ligand; 1 µM): 85.6%
Cc1ccc(Nc2nccc(N(C)c3ccc4c(C)n(C)nc4c3)n2)cc1S(N)(=O)=O  inhibition (CHEK2; enzyme activity, inhibitor; 0.3 µM): -13%
COc1cc2nccc(Oc3ccc(NC(=O)Nc4ccc(F)cc4F)c(F)c3)c2cc1OC  ΔTm (CHEK2; thermal stability, DSF; 10 µM): 5 to 10 °C
Cn1c2c(Cl)c(Cl)ccc2c2cc(N)[nH]c(=O)c21  ΔTm (CHEK2; thermal stability, DSF; 10 µM): 0.1 °C
CN([C@@H]1CCc2c(CC(=O)O)c3ccccc3n2C1)S(=O)(=O)c1ccc(F)cc1  remaining binding (CHEK2; cell-free assay, competition with immobilised ligand; 1 µM): 100%
N#CC1c2c([nH]c3c(Cl)c(Cl)ccc23)C(=O)NC12CCCCC2 (racemic)  ΔTm (CHEK2; thermal stability, DSF; 10 µM): 0.1 °C
N#CCCc1ccc2c(c1)-c1[nH]c3ccc([N+](=O)[O-])cc3c1CC(=O)N2  remaining signal (CHEK2; cell-free assay; 0.5 µM): 12.6%
CN1CCC2(CC1)NC(=O)c1c(c3ccc(Cl)c(Cl)c3n1C)C2C#N (racemic)  ΔTm (CHEK2; thermal stability, DSF; 10 µM): -0.3 °C
CC(C)CC(=O)N1CCc2nc(-c3ccc(Br)cc3)nc(N(C)Cc3ccccc3)c2C1  remaining binding (CHEK2; cell-free assay, competition with immobilised ligand; 0.1 µM): 100%
Cc1ccc(NC(=O)c2ccc(C)c(C(F)(F)F)c2)cc1C#Cc1nn(C2CCC(O)CC2)c2ncnc(N)c12 (stereo not shown)  remaining signal (CHEK2; cell-free assay; 10 µM): 111%
CN(C)C1CCN(CC#Cc2nn(C3CCCC3)c3nc(NCc4ccccc4)ncc23)C1 (stereo not shown)  inhibition (CHEK2; enzyme activity, inhibitor, FRET; 1 µM): 7%
Cc1ccc(C(=O)NCc2ccsc2)cc1C#Cc1cn(C(C)C)c2ncnc(N)c12  activity vs control (CHEK2; enzyme activity, inhibitor; 1 µM): 109%
CN([C@@H]1CCc2c(CC(=O)O)c3cc(S(C)(=O)=O)ccc3n2C1)S(=O)(=O)c1ccc(F)cc1  remaining binding (CHEK2; cell-free assay, competition with immobilised ligand; 1 µM): 100%
CCN1CCC2(CC1)NC(=O)c1c(c3ccc(Cl)c(Cl)c3n1C)C2C#N (racemic)  ΔTm (CHEK2; thermal stability, DSF; 10 µM): -0.2 °C
CCOCCn1cc(C(=O)Nc2ccc(-n3nc(-c4cccnc4)cc3C(F)(F)F)cn2)ccc1=O  remaining binding (CHEK2; cell-free assay, competition with immobilised ligand; 1 µM): 0%
Cn1c2c(c3ccc(Cl)c(Cl)c31)C(C#N)C1(CCNCC1)NC2=O (racemic)  ΔTm (CHEK2; thermal stability, DSF; 10 µM): 0.2 °C
CO[C@@H](C)c1c(Nc2ccc([C@H](N(C)C(=O)C3CCS(=O)(=O)CC3)C(F)(F)F)cc2)cnc2cc(Cl)nn12  remaining binding (CHEK2; cell-free assay, competition with immobilised ligand; 1 µM): 90%
O=C1NC(=O)c2c1c1c3ccccc3[nH]c1n1cncc21  remaining signal (CHEK2; cell-free assay; 0.5 µM): 21.2%
